This is an account of results in the RNAGym collection of RNA variant scans (doi:10.1126/science.aae0568).

The labels stand for the following.
B1: tRNA (parent)
chain: GUUCCGUUGGCGUAAUGGUAACGCGUCUCCCUCCUAAGGAGAAGACUGCGGGUUCGAGUCCCGUACGGAACG

Fewer inactive variants are shown than the library holds.

The variants in the data set derive from B1. Put plainly: yeast fitness relative to wild type (ratio to wild type); higher = fitter; tRNA-Arg(CCU), competitive growth, 37 C, YPD. The method, boiled down:
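Changes in genotype frequencies gave Darwinian fitness relative to wild type. Frequencies were read by 100-nucleotide paired-end sequencing of gene amplicons before and after pooled Saccharomyces cerevisiae strains, carrying tRNA-Arg(CCU) gene variants at the native locus, were competed in YPD at 37°C for 24 hours in six replicates. A genotype was kept only with ≥ 100 starting reads, and estimates < 0.5 were set to 0.5.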
As for GUUCCGUUGGCGUAAUGGUAACGCGUCUCCCUCCUAAGGAGAAGACUGCGGGUUCGCGUCUCGUACGGAACG [A57C C61U], the yeast fitness stood at 0.656. Then GUUCCGUUGGCGUAAUGGUAACGCGUCUCCCUCCUAAGGAGAAGACUGCGGGUUCGGGUCGCGUAUGGAACG [A57G C61G C66U], with at most 0.5; and GUUCCGUUGGCGUAAUGGUAACGCGUCUCCCUCCUAAGGAGAAGACUGCGGGUUCGGGUCCCGUAGGGAACG [A57G C66G], with 0.783; and GUUCCGUUGGCGUAAUGGUAACGCGUCUCCCUCCUAAGGAGAAGACUGCGGGUUCGGGUCCCGUAAGGAACG [A57G C66A], with 0.652. As for GUUCCGUUGGCGUAAUGGUAACGCGUCUCCCUCCUAAGGAGAAGACUGCGGGUUCGGGUUCCGUACGGAUCG [A57G C60U A70U], the yeast fitness was at most 0.5. The result for GUUCCGUUGGCGUAAUGGUAACGCGUCUCCCUCCUAAGGAGAAGACUGCGGGUUCGCGUCCAGUCCGGAACG [A57C C62A A65C] reads at most 0.5. Then GUUCCGUUGGCGUAAUGGUAACGCGUCUCCCUCCUAAGGAGAAGACUGCGGGUUCGCGUCUCGUACGGAUCG [A57C C61U A70U], with at most 0.5.

Regarding GUUCCGUUGGCGUAAUGGUAACGCGUCUCCCUCCUAAGGAGAAGACUGCGGGUUCGGGUACCGUACGGAACG [A57G C60A], the yeast fitness was 0.636.

Consider GUUCCGUUGGCGUAAUGGUAACGCGUCUCCCUCCUAAGGAGAAGACUGCGGGUUCGGGUGCCGUACGGAACG [A57G C60G], for which the yeast fitness turned out to be 0.641. The result for GUUCCGUUGGCGUAAUGGUAACGCGUCUCCCUCCUAAGGAGAAGACUGCGGGUUCGGGUUCCGUACGGAACG [A57G C60U] reads 0.838; that for GUUCCGUUGGCGUAAUGGUAACGCGUCUCCCUCCUAAGGAGAAGACUGCGGGUUCGCAUCCCGUACGGACCG [A57C G58A A70C], at most 0.5. Then GUUCCGUUGGCGUAAUGGUAACGCGUCUCCCUCCUAAGGAGAAGACUGCGGGUUCGCAUCCCGUACGGAACG [A57C G58A], with 0.696; and GUUCCGUUGGCGUAAUGGUAACGCGUCUCCCUCCUAAGGAGAAGACUGCGGGUUCGCCUCCCGUACGGAACG [A57C G58C], with 0.77. Take GUUCCGUUGGCGUAAUGGUAACGCGUCUCCCUCCUAAGGAGAAGACUGCGGGUUCGCCGCCCGUAUGGAACG [A57C G58C U59G C66U]: the yeast fitness was determined as 0.606. Then GUUCCGUUGGCGUAAUGGUAACGCGUCUCCCUCCUAAGGAGAAGACUGCGGGUUCGGGUCGAGUACGGAACG [A57G C61G C62A], with 0.633; and GUUCCGUUGGCGUAAUGGUAACGCGUCUCCCUCCUAAGGAGAAGACUGCGGGUUCGCGUCCCGUCCGGAACG [A57C A65C], with 0.594. Then GUUCCGUUGGCGUAAUGGUAACGCGUCUCCCUCCUAAGGAGAAGACUGCGGGUUCGCGUCUCGUAUGGCACG [A57C C61U C66U A69C], with at most 0.5; and GUUCCGUUGGCGUAAUGGUAACGCGUCUCCCUCCUAAGGAGAAGACUGCGGGUUCGGGUCCCGUUCGGAACG [A57G A65U], with 0.699; and GUUCCGUUGGCGUAAUGGUAACGCGUCUCCCUCCUAAGGAGAAGACUGCGGGUUCGGGUCCCGUACGGAUCG [A57G A70U], with 0.937.

Regarding GUUCCGUUGGCGUAAUGGUAACGCGUCUCCCUCCUAAGGAGAAGACUGCGGGUUCGCGUCCCGUUGGGAACG [A57C A65U C66G], the yeast fitness is at most 0.5.

Regarding GUUCCGUUGGCGUAAUGGUAACGCGUCUCCCUCCUAAGGAGAAGACUGCGGGUUCGCGUCCCGUACGCAACG [A57C G68C], the yeast fitness is 0.729.

On to GUUCCGUUGGCGUAAUGGUAACGCGUCUCCCUCCUAAGGAGAAGACUGCGGGUUCGGGUCCGGUAUGGAACG [A57G C62G C66U], for which the yeast fitness was determined as 0.596. Then GUUCCGUUGGCGUAAUGGUAACGCGUCUCCCUCCUAAGGAGAAGACUGCGGGUUCGCGUCCGGUACGGAACG [A57C C62G], with 0.818; and GUUCCGUUGGCGUAAUGGUAACGCGUCUCCCUCCUAAGGAGAAGACUGCGGGUUCGCGUCCCGUACGGUACG [A57C A69U], with 0.605; and GUUCCGUUGGCGUAAUGGUAACGCGUCUCCCUCCUAAGGAGAAGACUGCGGGUUCGCGUCACGUACAGAACG [A57C C61A G67A], with 0.56. Then GUUCCGUUGGCGUAAUGGUAACGCGUCUCCCUCCUAAGGAGAAGACUGCGGGUUCUGGUCCCGUACGUAACG [G56U A57G G68U], with at most 0.5. Then GUUCCGUUGGCGUAAUGGUAACGCGUCUCCCUCCUAAGGAGAAGACUGCGGGUUCGCGUCCCAUACGGAACG [A57C G63A], with 0.558; and GUUCCGUUGGCGUAAUGGUAACGCGUCUCCCUCCUAAGGAGAAGACUGCGGGUUCGCGUCCCGUAAGGAACG [A57C C66A], with 0.624.

With GUUCCGUUGGCGUAAUGGUAACGCGUCUCCCUCCUAAGGAGAAGACUGCGGGUUCGCGUCCCGUAUGGAACG [A57C C66U], the yeast fitness turned out to be 0.652.

Turning to GUUCCGUUGGCGUAAUGGUAACGCGUCUCCCUCCUAAGGAGAAGACUGCGGGUUCGCGUCCCGAACGGAACG [A57C U64A], the yeast fitness was found to be 0.707. The result for GUUCCGUUGGCGUAAUGGUAACGCGUCUCCCUCCUAAGGAGAAGACUGCGGGUUCGCGUCCCGUACUGAACG [A57C G67U] reads 0.516; that for GUUCCGUUGGCGUAAUGGUAACGCGUCUCCCUCCUAAGGAGAAGACUGCGGGUUCGCGUCCCGUACAGAACG [A57C G67A], 0.504. Turning to GUUCCGUUGGCGUAAUGGUAACGCGUCUCCCUCCUAAGGAGAAGACUGCGGGUUCGCGUCCAGUAAGGAACG [A57C C62A C66A], the yeast fitness was at most 0.5. As for GUUCCGUUGGCGUAAUGGUAACGCGUCUCCCUCCUAAGGAGAAGACUGCGGGUUCGCGUCCCGUACGGACCG [A57C A70C], the yeast fitness came to 0.676. Consider GUUCCGUUGGCGUAAUGGUAACGCGUCUCCCUCCUAAGGAGAAGACUGCGGGUUCGCGUCCCGUACGGAUCG [A57C A70U], for which the yeast fitness amounted to 0.679. GUUCCGUUGGCGUAAUGGUAACGCGUCUCCCUCCUAAGGAGAAGACUGCGGGUUCGGGUCUCGUACGGAACG [A57G C61U]: the yeast fitness amounted to 0.699. Then GUUCCGUUGGCGUAAUGGUAACGCGUCUCCCUCCUAAGGAGAAGACUGCGGGUUCGGGUCGCGUACGGAACG [A57G C61G], with 0.61. Then GUUCCGUUGGCGUAAUGGUAACGCGUCUCCCUCCUAAGGAGAAGACUGCGGGUUCUAGGCCCGUACGGAGCG [G56U U59G A70G], with at most 0.5.
